An excerpt weighted towards active compounds, which were near 4.8% of everything screened.
UPR XBP1 act – activators of adaptive XBP1 UPR arm, primary screen, cell-based, CHO-XBP1 luciferase reporter, luminescence, uHTS; IRE1-XBP1 UPR activation; percent of tunicamycin response, DMSO as zero; actives 0.33% (n = 330,000); activation, % at 20 µM;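 active means versus positive control, 20 µM dose yields 30% or more activation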
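Material: IRE1-XBP1 luciferase reporter CHO line / Quantity: one thousand reporter cells per well / Buffer or medium: F12 with 10% serum / Compound: 20 µM single concentration, DMSO 1% / Times: 6 h treatment, 37 °C / Detection: Steady-Glo luciferase glow luminescence, 10 min after reagent addition / Benchmarks: tunicamycin high, DMSO low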
Beta apoptosis – inhibitors of cytokine-induced beta cell apoptosis, primary screen, luminescence; actives 0.8% (n = 300,000); AID 435005, 2010; protection from apoptosis, % (no concentration beside the values); INS-1E cytokine-induced death, ATP luminescence, 48 h; percent of positive-control rescue, neutral wells zero;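 active means Every replicate reaches about 75%, or at least half do and their mean reaches it too, limit read from the data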;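 further: higher means more ATP so stronger rescue from cytokine killing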
Mdm2-MdmX inh – inhibitors of human Mdm2-MdmX association, primary screen, cell-based, luminescence, split luciferase, SaOS-2, uHTS | Protein Mdm4 (Homo sapiens) + E3 ubiquitin-protein ligase Mdm2 (Homo sapiens), … | SaOS-2 split-luciferase Mdm2/MdmX complementation | inhibition, % at 8 µM | actives 3% (n = 330,000);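 active means inhibition of at least 50% at 8 µM in the primary screen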
Target sequence (O15151 whole entry, looked up): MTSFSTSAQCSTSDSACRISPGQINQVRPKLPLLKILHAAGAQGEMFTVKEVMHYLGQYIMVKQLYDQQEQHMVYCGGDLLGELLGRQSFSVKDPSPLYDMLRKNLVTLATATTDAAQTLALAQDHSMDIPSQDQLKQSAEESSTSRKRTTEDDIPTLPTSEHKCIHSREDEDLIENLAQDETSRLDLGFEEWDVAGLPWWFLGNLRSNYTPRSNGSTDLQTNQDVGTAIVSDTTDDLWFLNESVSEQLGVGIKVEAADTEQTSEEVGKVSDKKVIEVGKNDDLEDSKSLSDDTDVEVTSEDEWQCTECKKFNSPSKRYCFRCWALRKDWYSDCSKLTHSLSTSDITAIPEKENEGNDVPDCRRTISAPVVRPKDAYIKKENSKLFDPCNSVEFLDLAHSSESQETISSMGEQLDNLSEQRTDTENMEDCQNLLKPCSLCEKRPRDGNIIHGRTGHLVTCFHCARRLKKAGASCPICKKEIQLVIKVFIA
Target sequence (Q00987 whole entry, looked up): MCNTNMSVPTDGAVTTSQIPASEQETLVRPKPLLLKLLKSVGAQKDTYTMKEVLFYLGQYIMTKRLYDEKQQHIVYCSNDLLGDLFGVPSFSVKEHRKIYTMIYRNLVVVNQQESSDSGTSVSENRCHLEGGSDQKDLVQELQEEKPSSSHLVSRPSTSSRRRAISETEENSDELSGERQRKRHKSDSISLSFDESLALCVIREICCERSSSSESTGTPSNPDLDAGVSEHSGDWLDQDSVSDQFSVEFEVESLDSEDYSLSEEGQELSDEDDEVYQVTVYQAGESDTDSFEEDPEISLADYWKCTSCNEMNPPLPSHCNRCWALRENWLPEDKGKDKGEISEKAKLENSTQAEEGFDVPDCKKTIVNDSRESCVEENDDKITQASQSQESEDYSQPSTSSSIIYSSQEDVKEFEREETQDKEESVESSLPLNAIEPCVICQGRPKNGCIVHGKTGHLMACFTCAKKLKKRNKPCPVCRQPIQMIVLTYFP
CHOP UPR activ – activators of apoptotic CHOP UPR arm, primary screen, cell-based, CHO-CHOP luciferase reporter, luminescence, uHTS; UPR activation; percent of tunicamycin response over DMSO baseline; AID 449763, 2010; actives 0.34% (n = 330,000); activation, % at 10 µM;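 active means at 10 µM dose, activation of 40% or more, normalized to positive control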
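Material: CHO-CHOP cells, stable luciferase reporter of PERK-eIF2a-CHOP signalling; quantity: 500 reporter cells seeded per well; buffer or medium: F12 medium containing 10% fetal bovine serum; compound: one dose, 10 µM in 0.5% DMSO; incubation: 6 h compound treatment, 37 °C; measured by: Steady-Glo luciferase luminescence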
CSC inhib – cancer stem cell viability inhibitors, primary screen, luminescence; cancer stem cell-like cells viability; AID 2717, 2010; inhibition, % at 7.5 µM; actives 1.1% (n = 300,000); in the data active means inhibition above about 75%; tested in HMLE shEcad cells
SKKanGAS inh – S. pyogenes SKKanGAS growth inhibitors in kanamycin, primary screen, streptokinase expression inhibitor project, SKKanGAS strain, BacTiter-Glo luminescence. inhibition, % at 7.5 µM. 6 h. actives 1.3% (n = 300,000);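 active means mean replicate score, as percent of positive control median, at least 50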;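 further: strain carries kanamycin resistance gene driven by streptokinase promoter and grows in 40 µg/ml kanamycin; loss of luminescence reflects streptokinase promoter inhibition or plain growth inhibition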
Mdm2 MdmX conf – Mdm2-MdmX complex disruptors, retested hits, confirmation, luminescence, single concentration. inhibition, % at 8 µM. shares compounds with Mdm2-MdmX inh. AID 489028, 2010. Mdm2-MdmX binding, luminescent assay. actives 55% (n = 10,000); in the data active means inhibition above about 40%
Full FLuc ctr – full-length luciferase signal inhibition, confirmation, counter-screen for Mdm2/MdmX interaction inhibitor project, cell-based, single concentration, SaOS-2. shares compounds with Mdm2-MdmX inh. SaOS-2 full-length luciferase counterscreen, luminescence. inhibition, % at 8 µM. actives 77% (n = 6,200);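 active means mean inhibition at 8 µM reaching about 37%, which flags the compound as non-specific, limit read from the data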;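 further: p53-null SaOS-2 cells with luciferase driven by a doxycycline-inducible promoter; compound on cells about two nights before reading with doxycycline added after day one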
Numbers stand for hits; - = inactive; ? = inconclusive; . = no result shown.

SMILES	UPR XBP1 act	Beta apoptosis	Mdm2-MdmX inh	CHOP UPR activ	CSC inhib	SKKanGAS inh	Mdm2 MdmX conf	Full FLuc ctr
CCC(CO)Nc1nc2ccc(Cl)cc2c2ccccc12 (stereo unspecified)	-	.	-	-	-	-	.	.
CCN(CC)S(=O)(=O)c1cc(NC(=O)CSc2nc3c(cc2C#N)C(=O)CC(C)(C)C3)ccc1C	-	-	66.7	-	-	-	63.2	45.5
O=C(Nc1ncc(S(=O)(=O)c2ccc([N+](=O)[O-])cc2)s1)c1cccnc1	-	-	-	-	-	-	.	.
O=C(Nc1cc(=O)[nH]c(=O)[nH]1)c1cc(Cl)ccc1Cl	-	-	64.0	-	-	-	55.9	58.3
CCOC(=O)Cn1c(S(=O)(=O)Cc2cccc(F)c2)nc(-c2ccccc2)c1-c1ccccc1	-	-	81	-	-	-	56	67
NC(N)=NCC(O)CN(c1ccccc1)c1ccccc1 (stereo unspecified)	-	-	-	-	-	-	.	.
COc1ccc2nc(N(CCN(C)C)C(=O)/C=C/c3cccs3)sc2c1	-	-	53	-	-	-	-	44
COc1ccc(CCNC(=O)C2CCCN2C(=O)Nc2ccc(F)cc2)cc1OC (stereo unspecified)	-	-	-	-	-	-	.	.
COCCOC(=O)c1[nH]c2c(c1C)C(=O)CC(c1cccs1)C2 (stereo unspecified)	.	.	.	.	.	-	.	.
COc1cccc(-c2ccc(C#N)c(SCC(=O)NCCc3cccc(Cl)c3)n2)c1	-	-	55	-	-	-	-	.
Cc1cc(C(=O)N/N=C/c2cc(Br)cc(Br)c2OC(=O)c2cccc(F)c2)n[nH]1	-	96.9	51.1	-	?	-	63.6	43.0
CCC[C@@H]1C[C@@]1(CCC)[C@@H](NP(=O)(c1ccccc1)c1ccccc1)c1ccc(C(=O)OC)cc1	-	.	75	-	-	97	-	73

Source: PubChem
